Test results reported in ChEMBL document CHEMBL1124703, “Analogues of carbamyl aspartate as inhibitors of dihydroorotase: preparation of boronic acid transition-state analogues and a zinc chelator carbamylhomocysteine” (J Med Chem, 1990).
pKi: −log10 of the molar value. Blank lines part the entries; values can stand above or below the compound they belong to.

Tests used:
L1210 [1] = experiment: Uptake in L1210 cells at a concentration of 210 uM after 24 hr; settings: Mus musculus, L1210, 24 h
[2] = biological target: Multifunctional protein CAD (Homo sapiens, UniProt P27708); experiment: Inhibitory activity against Dihydroorotase (DHO) at pH 6.0; design: species or system Cricetulus griseus
L1210 [3] = experiment: Inhibitory activity against murine L1210 cell growth at a concentration of 250 uM after 0h; format: functional, Mus musculus
Summary of the method: (§1)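 Murine L1210 cells kept in DMEM with 10% FCS and L-glutamine and harvested in log phase. About 1×10^5 cells/mL held 24 h in depleted medium before drug or DMSO vehicle was added. Trypan blue-excluding cells counted by hemacytometer at 0, 24 and 48 h. Three flasks per concentration and six controls; reported as % survival versus control.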

L1210 [4] = experiment: Inhibitory activity against murine L1210 cell growth at a concentration of 250 uM after 8 hr; format: functional, Mus musculus
L1210 [5] = experiment: Inhibitory activity against murine L1210 cell growth at a concentration of 250 uM after 24 hr; format: functional, Mus musculus
Summary of the method: as §1

L1210 [6] = experiment: Inhibitory activity against murine L1210 cell growth at a concentration of 100 uM after 24 hr; format: functional, Mus musculus
Summary of the method: as §1

L1210 [7] = experiment: Inhibitory activity against murine L1210 cell growth at a concentration of 100 uM after 48 hr
L1210 [8] = experiment: Inhibitory activity against murine L1210 cell growth at a concentration of 100 uM after 0h; format: functional, Mus musculus
Summary of the method: as §1

Sequence of Multifunctional protein CAD (P27708 whole entry): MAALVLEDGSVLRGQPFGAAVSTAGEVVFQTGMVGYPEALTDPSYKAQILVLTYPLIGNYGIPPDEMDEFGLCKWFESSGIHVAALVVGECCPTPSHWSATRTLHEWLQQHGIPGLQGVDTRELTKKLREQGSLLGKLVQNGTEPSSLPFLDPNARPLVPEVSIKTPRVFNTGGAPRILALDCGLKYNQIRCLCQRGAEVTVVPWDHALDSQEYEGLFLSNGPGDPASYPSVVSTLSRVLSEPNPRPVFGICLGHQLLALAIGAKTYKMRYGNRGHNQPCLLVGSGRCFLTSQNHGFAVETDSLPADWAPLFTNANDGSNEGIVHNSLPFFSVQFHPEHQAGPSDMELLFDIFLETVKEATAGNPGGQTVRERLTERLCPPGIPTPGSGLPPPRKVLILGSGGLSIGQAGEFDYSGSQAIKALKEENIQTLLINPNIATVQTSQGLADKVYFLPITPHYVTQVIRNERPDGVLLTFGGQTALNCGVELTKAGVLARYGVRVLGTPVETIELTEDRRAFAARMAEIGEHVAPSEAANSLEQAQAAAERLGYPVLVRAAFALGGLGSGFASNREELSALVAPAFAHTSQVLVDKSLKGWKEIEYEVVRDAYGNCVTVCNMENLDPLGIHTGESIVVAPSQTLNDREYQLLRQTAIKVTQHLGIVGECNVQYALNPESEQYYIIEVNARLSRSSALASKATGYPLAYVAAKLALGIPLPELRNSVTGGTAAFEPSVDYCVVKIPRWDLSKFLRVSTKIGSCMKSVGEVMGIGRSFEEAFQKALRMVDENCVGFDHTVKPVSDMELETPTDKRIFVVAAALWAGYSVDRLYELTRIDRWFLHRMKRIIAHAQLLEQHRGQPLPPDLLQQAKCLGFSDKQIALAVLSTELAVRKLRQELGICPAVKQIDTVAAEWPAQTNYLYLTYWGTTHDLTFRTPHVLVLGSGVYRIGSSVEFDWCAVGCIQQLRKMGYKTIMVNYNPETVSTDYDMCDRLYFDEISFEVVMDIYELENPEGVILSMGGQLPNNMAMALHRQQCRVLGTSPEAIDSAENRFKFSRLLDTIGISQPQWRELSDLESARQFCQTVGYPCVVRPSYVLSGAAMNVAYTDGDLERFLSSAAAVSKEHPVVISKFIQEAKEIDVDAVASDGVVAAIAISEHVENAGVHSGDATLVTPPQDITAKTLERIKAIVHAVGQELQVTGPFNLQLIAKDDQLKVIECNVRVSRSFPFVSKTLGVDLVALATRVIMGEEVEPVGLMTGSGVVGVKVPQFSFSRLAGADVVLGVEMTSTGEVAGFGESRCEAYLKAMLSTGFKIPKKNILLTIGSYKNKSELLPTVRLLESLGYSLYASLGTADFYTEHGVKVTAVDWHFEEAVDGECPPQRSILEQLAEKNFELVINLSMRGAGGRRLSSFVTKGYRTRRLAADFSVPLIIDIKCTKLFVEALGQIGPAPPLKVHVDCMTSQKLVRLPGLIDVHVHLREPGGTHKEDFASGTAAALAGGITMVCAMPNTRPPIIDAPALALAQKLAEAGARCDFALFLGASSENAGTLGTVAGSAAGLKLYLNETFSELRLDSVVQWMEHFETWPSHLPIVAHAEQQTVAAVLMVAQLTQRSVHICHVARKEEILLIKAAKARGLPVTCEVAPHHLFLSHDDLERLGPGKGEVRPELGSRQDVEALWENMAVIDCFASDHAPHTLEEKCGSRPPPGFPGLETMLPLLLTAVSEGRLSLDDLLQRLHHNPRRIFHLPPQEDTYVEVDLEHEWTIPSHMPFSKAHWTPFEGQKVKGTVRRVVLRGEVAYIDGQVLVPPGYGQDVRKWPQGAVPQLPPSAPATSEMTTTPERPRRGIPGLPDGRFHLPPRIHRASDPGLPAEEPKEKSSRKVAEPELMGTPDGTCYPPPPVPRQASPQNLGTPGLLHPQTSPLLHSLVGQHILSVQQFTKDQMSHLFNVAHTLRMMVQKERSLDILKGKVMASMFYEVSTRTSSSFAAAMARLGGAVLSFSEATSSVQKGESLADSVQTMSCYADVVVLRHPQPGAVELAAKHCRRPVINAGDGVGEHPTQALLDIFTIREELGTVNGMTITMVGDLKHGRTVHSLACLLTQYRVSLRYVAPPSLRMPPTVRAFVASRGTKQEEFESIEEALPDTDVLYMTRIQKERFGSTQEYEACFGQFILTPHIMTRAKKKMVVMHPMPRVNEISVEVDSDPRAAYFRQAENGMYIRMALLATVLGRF

pKi [2]: 5.29
Structure (SMILES): CCOC(=O)C(CB(O)O)NC(N)=O (stereo not drawn)
Uptake at 210 µM (L1210 [1]): 0.09%

Structure (SMILES): NC(=O)BCCNC(CC(=O)O)C(=O)O (stereo not drawn) [BOROCARBAMYLETHYL ASPARTATE]
Cell survival (L1210 [3]): 114
Cell survival (L1210 [4]): 80
Cell survival (L1210 [5]): 66

Structure (SMILES): O=C(O)C[C@H](NC(=O)CP(=O)(O)O)C(=O)O [PALA]
Cell survival (L1210 [6]): 28
Cell survival (L1210 [7]): 22
Cell survival (L1210 [8]): 96
